Here are results for six molecules from ChEMBL document CHEMBL3259586, “Localization and interaction of hydroxyflavones with lipid bilayer model membranes: a study using DSC and multinuclear NMR” (Eur J Med Chem, 2014).

≈ marks a conversion by molar mass, not a printed value. Calls of active or inactive are those of the source. The rule behind the calls is not given here.

Assay [1] can be described thus: Binding affinity to multilamellar vesicles of DPPC assessed as increase in chemical shift anisotropy at 323 K by [31P]-NMR spectroscopic analysis. In outline:
(§1)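 Lipid held at 100 mM for NMR samples with flavone at 10 to 50 mM; multilamellar vesicles from chloroform-dissolved DPPC; unilamellar vesicles made by sonicating lipid dispersions at 50% duty cycle until optically clear.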

Assay [2] concerns Lipid bilayer. Put plainly: Binding affinity to DPPC lipid bilayer assessed as decrease in melting temperature by differential scanning calorimetric analysis. In outline: (§2)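 DPPC multilamellar vesicles made from chloroform lipid solution, lipid held at 50 mM, drug/lipid molar ratios 1:20 to 1:2; DSC heating scans give pretransition (Tp) and main transition (Tm) temperatures; repeat scans of the same samples.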

Assay [3] deals with Radical scavenging activity. Put plainly: Antioxidant activity assessed as DPPH radical scavenging activity after 30 mins. The format is functional. Put shortly: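 Test compounds at varied concentrations added to methanolic DPPH with 0.1 M Tris-HCl buffer; absorbance read at 517 nm after 30 min incubation; IC50 read graphically from dose-response curves; at least three experiments.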

Another assay concerns HepG2. Put plainly: Antiproliferative activity against human HepG2 cells assessed as cell growth at 10^-4 ug/ml after 48 hrs by sulforhodamine B assay relative to control. The settings on record: HepG2, 48 h, read-out: Activity. The format is functional. In outline:
(§3)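 Sulforhodamine B assay; cells grown in RPMI 1640 with 10% fetal bovine serum and 2 mM L-glutamine; compounds dissolved in DMSO, diluted into culture medium; incubated 48 h under standard conditions; percent growth inhibition calculated.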

The next assay relates to MCF7. The assay is described as follows: Antiproliferative activity against human MCF7 cells assessed as cell growth at 10^-4 ug/ml after 48 hrs by sulforhodamine B assay relative to control. The format is functional. The settings on record: MCF7, 48 h, read-out: Activity. Put shortly:
as §3

The subject of the next assay is K562. The assay is described as follows: Antiproliferative activity against human K562 cells assessed as cell growth at 10^-4 ug/ml after 48 hrs by sulforhodamine B assay relative to control. The format is functional. The settings on record: K562, 48 h, read-out: Activity. In outline: as §3
A short description of assay [4]: Binding affinity to multilamellar vesicles after 2 hrs by centrifugation method.
A short description of assay [5]: Binding affinity to multilamellar vesicles by NMR titration method. In outline:
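NMR titration with drug held at 10 mM and lipid varied 1-10 mM; lipid stock in D2O, drug stock in methanol, both diluted; TSP added as reference; fraction bound derived from chemical shift changes.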

The subject of assay [6] is Lipid bilayer. The assay is described as follows: Binding affinity to DPPC lipid bilayer assessed as pre-transition temperature at 1:20 drug to DPPC molar ratio by differential scanning calorimetric analysis. Put shortly:
as §2

Assay [7] relates to Lipid bilayer. Put plainly: Binding affinity to DPPC lipid bilayer assessed as pre-transition temperature at 1:10 drug to DPPC molar ratio by differential scanning calorimetric analysis. In outline:
as §2

The test system of assay [8] is Lipid bilayer. The assay is described as follows: Binding affinity to DPPC lipid bilayer assessed as pre-transition temperature at 1:5 drug to DPPC molar ratio by differential scanning calorimetric analysis. In outline:
as §2

In assay [9] the test system is Lipid bilayer. Put plainly: Binding affinity to DPPC lipid bilayer assessed as pre-transition temperature at 1:2 drug to DPPC molar ratio by differential scanning calorimetric analysis. Put shortly:
as §2

Assay [10] has as its system Lipid bilayer. Put plainly: Binding affinity to DPPC lipid bilayer assessed as melting temperature at 1:20 drug to DPPC molar ratio by differential scanning calorimetric analysis. In outline: as §2
The subject of assay [11] is Lipid bilayer. Put plainly: Binding affinity to DPPC lipid bilayer assessed as melting temperature at 1:10 drug to DPPC molar ratio by differential scanning calorimetric analysis. In outline: as §2
The subject of assay [12] is Lipid bilayer. The assay is described as follows: Binding affinity to DPPC lipid bilayer assessed as melting temperature at 1:5 drug to DPPC molar ratio by differential scanning calorimetric analysis. Put shortly: as §2
In assay [13] the test system is Lipid bilayer. Put plainly: Binding affinity to DPPC lipid bilayer assessed as melting temperature at 1:2 drug to DPPC molar ratio by differential scanning calorimetric analysis. Put shortly:
as §2

The subject of assay [14] is Lipid bilayer. Put plainly: Binding affinity to unilamellar vesicles of DPPC in D2O at 1:5 drug to lipid molar ratio at 323 K by [1H]-NMR spectroscopic analysis. Put shortly:
as §1

Assay [15] deals with Lipid bilayer. The assay is described as follows: Binding affinity to unilamellar vesicles of DPPC in D2O at 1:5 drug to lipid molar ratio at 323 K by [13C]-NMR spectroscopic analysis. In outline: as §1
Assay [16] is described as follows: Binding affinity to multilamellar vesicles of DPPC at 1:10 to 1:2 drug to lipid molar ratio at 323 K by [31P]-NMR spectroscopic analysis. In outline:
as §1

For assay [17], the system named is Lipid bilayer. Put plainly: Binding affinity to unilamellar vesicles of DPPC in D2O at 1:5 drug to lipid molar ratio at 323 K by 2D-NOESY spectroscopic analysis. In outline:
as §1

The nature of assay [18]: Binding affinity to multilamellar vesicles at 100 uM after 2 hrs by centrifugation method relative to control.

As for `O=c1cc(-c2ccccc2)oc2cccc(O)c12` [5-HYDROXYFLAVONE], the Activity entry (in assay [1]; in the assay with Lipid bilayer [2]) was “Dose-dependent effect” throughout. For the same molecule, in [3], the IC50 came out at 23.8 µg/mL (≈ 99.9 µM). The values for the growth at 0.0001 µg/mL in the assay with HepG2, in the assay with MCF7 and in the assay on K562 were 88.8%, 28.6% and 26.7%, respectively. Besides, the figures for the Kapp in assay [4] and in assay [5] were 313 M⁻¹ and 229 M⁻¹, respectively. Further, the T with Lipid bilayer [6] stood at 32.3 °C; in the assay on Lipid bilayer [7], 32 °C; in the assay on Lipid bilayer [8] it was 32 °C; with Lipid bilayer [9] it was 30.3 °C. In addition, the Tm in the assay with Lipid bilayer [10] stood at 41.1 °C; with Lipid bilayer [11], 40.7 °C; in the assay with Lipid bilayer [12] it was 40.6 °C; in the assay on Lipid bilayer [13], 39.6 °C. Also, the outcome in the assay with Lipid bilayer [14] and with Lipid bilayer [15] was Active.
In the case of `O=c1cc(-c2ccccc2)oc2ccc(O)cc12` [6-HYDROXYFLAVONE], the outcome (in [16]; in the assay on Lipid bilayer [14]; with Lipid bilayer [15]; in the assay on Lipid bilayer [17]) was Active. The Activity entry in the assay on Lipid bilayer [2] is “Dose-dependent effect”. Besides, in [3], the half-maximal inhibitory concentration (IC50) came to 22.1 µg/mL (≈ 92.8 µM). Besides, the figures for the growth at 0.0001 µg/mL in the assay with HepG2, with MCF7 and in the assay with K562 were 82.8%, 28.8% and 13.3%, respectively. Further, the Kapp in assay [4] worked out at 800 M⁻¹; in assay [5] it was 572 M⁻¹. The Tm with Lipid bilayer [10] was determined as 37.4 °C; in the assay with Lipid bilayer [11] it was 37.3 °C; in the assay on Lipid bilayer [12] it was 37.1 °C; in the assay with Lipid bilayer [13] it was 36.9 °C.
For `O=c1cc(-c2ccccc2)oc2cc(O)ccc12` [7-HYDROXYFLAVONE], the Activity entry (in assay [1]; with Lipid bilayer [2]) was “Dose-dependent effect” each time. The IC50 in assay [3] amounted to 24.2 µg/mL (≈ 102 µM). The values for the growth at 0.0001 µg/mL in the assay with HepG2, with MCF7 and with K562 were 98.8%, 26.6% and 22.3%, respectively. The Kapp came to 450 M⁻¹ in [4] and 311 M⁻¹ in assay [5]. The values for the T with Lipid bilayer [6], with Lipid bilayer [7] and in the assay on Lipid bilayer [9] were 31.9 °C, 31.8 °C and 27.4 °C, respectively. For the same molecule, the Tm in the assay on Lipid bilayer [10] was 40.7 °C; with Lipid bilayer [11], 40.5 °C; with Lipid bilayer [12] it was 40.4 °C; in the assay on Lipid bilayer [13] it was 39.8 °C. Besides, the result with Lipid bilayer [14] and with Lipid bilayer [15] was Active.
As to `O=c1cc(-c2ccccc2)oc2cc(O)c(O)c(O)c12` [BAICALEIN], the outcome (in assay [16]; in the assay on Lipid bilayer [14]; in the assay with Lipid bilayer [15]; in the assay with Lipid bilayer [17]) was Active. Besides, the Activity entry with Lipid bilayer [2] was “Dose-dependent effect”. Also, the 50% inhibitory concentration (IC50) in [3] was determined as 18.2 µg/mL (≈ 67.3 µM). For the same molecule, the growth at 0.0001 µg/mL in the assay on HepG2 is 70.6%; in the assay on MCF7, -8.9%; with K562, 16.7%. In addition, the Kapp in assay [4] is 252 M⁻¹; in assay [5], 215 M⁻¹. In addition, the T was 32.1 °C in the assay on Lipid bilayer [6], 30.2 °C in the assay on Lipid bilayer [7], 32.9 °C in the assay on Lipid bilayer [8] and 33.8 °C in the assay with Lipid bilayer [9]. The Tm in the assay on Lipid bilayer [10] stood at 40.4 °C; in the assay on Lipid bilayer [11], 39.7 °C; in the assay on Lipid bilayer [12], 40.6 °C; with Lipid bilayer [13], 40.9 °C.
As for `O=c1cc(-c2ccccc2)oc2cc(O)cc(O)c12` [CHRYSIN], the outcome (in assay [16]; with Lipid bilayer [14]; in the assay on Lipid bilayer [15]) was Active. In addition, in the assay on Lipid bilayer [2], the Activity result was “Dose-dependent effect”. In addition, the concentration for half-maximal inhibition (IC50) in assay [3] was 20.4 µg/mL (≈ 80.2 µM). Besides, the growth at 0.0001 µg/mL with HepG2 came to 76.7%; in the assay on MCF7, 25.9%; in the assay with K562, 38.3%. In addition, the Kapp in assay [4] stood at 759 M⁻¹; in assay [5], 532 M⁻¹. The T is 31 °C in the assay with Lipid bilayer [6], 30.4 °C in the assay with Lipid bilayer [7], 30.5 °C with Lipid bilayer [8] and 31.6 °C in the assay on Lipid bilayer [9]. Moreover, the Tm with Lipid bilayer [10] was found to be 40.6 °C; in the assay on Lipid bilayer [11], 39.8 °C; in the assay with Lipid bilayer [12] it was 39.9 °C; in the assay with Lipid bilayer [13], 40.1 °C.
Turning to `O=c1cc(-c2ccccc2)oc2ccccc12` [FLAVONE], the outcome (in assay [16]; in the assay with Lipid bilayer [14]; in the assay on Lipid bilayer [15]) was Active. The figures for the Activity result (in the assay with Lipid bilayer [2]; in assay [18]) were “Dose-dependent effect” and 80%, respectively. Also, the IC50 in assay [3] is above 100 µg/mL. The growth at 0.0001 µg/mL in the assay on HepG2 was -7.6%; with MCF7 it was 50.3%; with K562, 56.8%. Moreover, the Kapp in assay [4] came out at 19600 M⁻¹; in assay [5], 1820 M⁻¹. Moreover, the Tm turned out to be 37.2 °C in the assay with Lipid bilayer [10], 36.7 °C in the assay on Lipid bilayer [11], 36.4 °C with Lipid bilayer [12] and 36.3 °C in the assay with Lipid bilayer [13].
